This is a sample that favours compounds with a hit; in the whole collection about 3.3% have one here.
SENP1 inh = SENP1 (human) catalytic domain inhibition | Q9P0U3 | recombinant SENP1 catalytic domain, CyPet-SUMO1-YPet FRET cleavage | inhibition, % at 10 µM | 360,000 tested, 0.21% active | AID 624204;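 active = inhibition at least 30% at 10 µM, raw YFP signal under a set limit, fluorescence ratio 0.5 to 1.5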
Target sequence (Q9P0U3 419-644 limits assumed): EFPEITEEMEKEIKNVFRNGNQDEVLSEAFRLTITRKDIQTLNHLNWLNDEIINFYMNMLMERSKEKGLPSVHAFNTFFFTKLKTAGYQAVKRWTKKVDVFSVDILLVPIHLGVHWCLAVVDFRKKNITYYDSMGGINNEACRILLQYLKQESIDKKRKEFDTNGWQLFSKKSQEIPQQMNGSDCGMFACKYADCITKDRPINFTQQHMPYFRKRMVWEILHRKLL
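Test system: human SENP1 catalytic domain; medium: Tris pH 8 buffer plus EDTA, NaCl, BME, BSA, NP40, catalase; incubation: 50 min reaction at room temperature; technique: FRET, CFP and YFP emission; controls: no-enzyme low control and enzyme-plus-DMSO high control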
SENP6 block = blocks the human protease SENP6; Recombinant SENP6 catalytic domain, aminoluciferin luminescence; inhibition, % at 10 µM; 330,000 tested, 1.8% active; AID 2599;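 active = inhibition above about 50% at the single tested dose, limit read from the data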
SENP8 block-1 = inhibitors of human SENP8 protease; Q96LD8; purified SENP8, Z-RLRGG-aminoluciferin cleavage, luminescence; inhibition, % at 10 µM; 330,000 tested, 1.2% active; AID 2540; in the data active = inhibition above about 50%
SENP7 block = inhibitors of human SENP7 protease. Q9BQF6. recombinant SENP7, Z-RLRGG-aminoluciferin luminescence, 40 min. inhibition, % at 5 µM. 330,000 tested, 1.5% active;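 active = inhibition above about 50% at the single test dose, limit read from the data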
Target sequence (Q9BQF6 706-1050 limits assumed): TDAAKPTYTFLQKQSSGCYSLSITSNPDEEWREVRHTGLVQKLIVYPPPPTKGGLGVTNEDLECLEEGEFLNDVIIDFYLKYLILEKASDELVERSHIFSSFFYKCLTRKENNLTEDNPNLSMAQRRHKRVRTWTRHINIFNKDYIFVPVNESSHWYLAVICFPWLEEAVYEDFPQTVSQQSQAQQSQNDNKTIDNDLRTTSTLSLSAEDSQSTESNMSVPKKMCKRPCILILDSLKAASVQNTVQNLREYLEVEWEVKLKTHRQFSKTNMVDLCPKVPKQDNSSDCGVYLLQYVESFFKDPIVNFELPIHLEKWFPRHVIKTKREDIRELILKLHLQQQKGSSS
NRP1-CendR mod = NRP-1/CendR interaction modulation | FAM-RPARPAR peptide binding to NRP-1, fluorescence polarization | inhibition, % at 25 µM | 360,000 tested, 0.85% active;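 active = inhibition or corrected inhibition above about 18%, plus a signal ratio from 0.5 to 1.5, limit read from the data, passing the limit was not always enough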
SENP8 block-2 = SENP8 (human) protease inhibition | Q96LD8 | recombinant SENP8, Nedd8 substrate fluorescence | inhibition, % at 20 µM | 360,000 tested, 0.64% active | AID 602440; in the data active = inhibition mostly above about 40%, no sharp cut-off; inactive = mostly below about 27%
SENP8 conf = human SENP8 inhibition, confirmed; 6,200 tested, 40% active; shares compounds with SENP7 block; Recombinant SENP8, Z-RLRGG-aminoluciferin luminescence, 60 min; AID 488912; inhibition, % at 12.5 µM;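 active = mean inhibition across replicates above about 50%, limit read from the data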
SENP6 conf = human SENP6 inhibition, confirmed; recombinant SENP6, Z-RLRGG-aminoluciferin luminescence; 6,200 tested, 58% active; inhibition, % at 12.5 µM; AID 488915; shares compounds with SENP7 block
SENP7 conf = human SENP7 inhibition, confirmed; 6,200 tested, 69% active; recombinant SENP7, Z-RLRGG-aminoluciferin luminescence, 40 min; shares compounds with SENP7 block; inhibition, % at 12.5 µM; AID 488917
Casp3 SENP sel = inhibits human caspase-3 in SENP selectivity test; shares compounds with SENP7 block; purified caspase-3, Z-DEVD-aminoluciferin luminescence, 60 min; inhibition, % at 12.5 µM; 6,200 tested, 60% active;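 active = mean inhibition above about 50%, limit read from the data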
SENP luc ctr = counter-screen for SENP inhibitors: luminescence interference | shares compounds with SENP7 block | Pre-incubated SENP8/Z-RLRGG-aminoluciferin, luciferase luminescence interference | inhibition, % at 12.5 µM | 6,200 tested, 39% active;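 active = mean inhibition above about 50% when retested at one dose, limit read from the data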
Numbers stand for hits; ! = repeats disagree.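 Rule for the calls, unless noted: active = mean inhibition above about 50% in the one-dose retest (limit read from the data); inactive = the rest.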

Cc1ccc2c(c1)NC(=O)c1cccnc1N2 was read as SENP1 inh inactive, SENP6 block 52, SENP8 block-1 inactive, SENP7 block inactive, NRP1-CendR mod inactive, SENP8 block-2 inactive, SENP8 conf inactive, SENP6 conf inactive, SENP7 conf 65, Casp3 SENP sel 63 and SENP luc ctr inactive.
Screening c1ccc(N2CC3CCc4ccccc4C3=N2)cc1 (configuration not stated) returned SENP1 inh inactive, SENP6 block 57, SENP8 block-1 inactive, SENP7 block 59, NRP1-CendR mod inactive, SENP8 block-2 inactive, SENP8 conf inactive, SENP6 conf 51, SENP7 conf 72, Casp3 SENP sel inactive and SENP luc ctr inactive.
Screening O=C(NCc1ccccc1)C(C1CC1)n1c(Cc2cc(F)cc(F)c2)nc2ccccc21 (configuration not stated) returned SENP1 inh inactive, NRP1-CendR mod inactive and SENP8 block-2 inactive.
Screening O=C(Nc1ccccc1)c1cc2ccc3ccccc3c2s1 returned SENP1 inh inactive, SENP6 block inactive, SENP8 block-1 inactive, SENP7 block 69, NRP1-CendR mod inactive, SENP8 block-2 inactive, SENP8 conf inactive, SENP6 conf inactive, SENP7 conf inactive, Casp3 SENP sel inactive and SENP luc ctr inactive.
Screening O=C(O)c1ccc(CSc2nc3ccccc3o2)cc1 returned SENP1 inh inactive, SENP6 block 75, SENP8 block-1 54, SENP7 block inactive, NRP1-CendR mod inactive, SENP8 block-2 inactive, SENP8 conf 66, SENP6 conf 64, SENP7 conf 86, Casp3 SENP sel 83 and SENP luc ctr 70.
For Cc1cccc(C)c1OCC(=O)Nc1cccc(C(=O)O)c1 the results were SENP1 inh inactive, SENP6 block 69, SENP8 block-1 inactive, SENP7 block 53, NRP1-CendR mod inactive, SENP8 block-2 inactive, SENP8 conf 65, SENP6 conf 64, SENP7 conf 88, Casp3 SENP sel inactive and SENP luc ctr 74.
Screening CCOc1cccc(C(=O)Nc2nnc(-c3ccco3)s2)c1 returned SENP1 inh inactive, SENP6 block 67.7, SENP8 block-1 60.3, SENP7 block 73.1, NRP1-CendR mod inactive, SENP8 block-2 inactive, SENP8 conf inactive, SENP6 conf inactive, SENP7 conf inactive, Casp3 SENP sel inactive and SENP luc ctr inactive.
Screening c1ccc(-c2n[nH]c(-c3ccccn3)n2)nc1 returned SENP1 inh inactive, SENP6 block 66.2!, SENP8 block-1 inactive, SENP7 block 58.8, NRP1-CendR mod inactive, SENP8 block-2 inactive, SENP8 conf 52.7, SENP6 conf 51.3, SENP7 conf 78.4, Casp3 SENP sel 84.4 and SENP luc ctr 61.2.
Screening C[C@@H]1CN([C@H](C)CO)C(=O)CCCn2nncc2CO[C@H]1CN(C)S(=O)(=O)c1ccc(Oc2ccccc2)nc1 returned SENP1 inh inactive, NRP1-CendR mod inactive and SENP8 block-2 inactive.
For Cc1ccnc(NC(=O)c2ccc3c(c2)NC(=O)C(C)S3)c1 (configuration not stated) the results were SENP1 inh inactive, SENP6 block 55, SENP8 block-1 inactive, SENP7 block inactive, NRP1-CendR mod inactive, SENP8 block-2 inactive, SENP8 conf inactive, SENP6 conf inactive, SENP7 conf inactive, Casp3 SENP sel inactive and SENP luc ctr inactive.
Screening O=C(OCc1ccccc1)c1cnc(Cl)c(Cl)c1 returned SENP1 inh inactive, SENP6 block inactive, SENP8 block-1 inactive, SENP7 block inactive, NRP1-CendR mod inactive and SENP8 block-2 inactive.
COCOCCn1cc(CN2CCS(=O)(=O)N(Cc3ccc(-c4cccc(CO)c4)cc3)C(CC(C)C)C2=O)nn1 (configuration not stated) was read as SENP1 inh inactive, NRP1-CendR mod inactive and SENP8 block-2 inactive.
Screening Cc1ccc(N2CCN(C(C(=O)Nc3c(C)cccc3C)c3ccccc3OC(F)(F)F)CC2)cc1 (configuration not stated) returned SENP1 inh inactive, NRP1-CendR mod inactive and SENP8 block-2 inactive.
Screening O=[N+]([O-])C1=CC=C2C(=NC3(CCCCC3)N2O)C1=NC1CCCCC1 returned SENP1 inh inactive, SENP6 block inactive, SENP8 block-1 inactive, SENP7 block inactive, NRP1-CendR mod inactive and SENP8 block-2 inactive.
For CCOC(=O)N(C)C[C@@H]1OCc2cnnn2CCCC(=O)N([C@H](C)CO)C[C@@H]1C the results were SENP1 inh inactive, NRP1-CendR mod inactive and SENP8 block-2 inactive.
`C=CCN1C=C/C(=C\C=C(C#N)C#N)c2ccccc21` gave SENP1 inh inactive, SENP6 block inactive, SENP8 block-1 inactive, SENP7 block inactive, NRP1-CendR mod inactive and SENP8 block-2 inactive.
For C[C@H](CO)N1C[C@H](C)[C@H](CN(C)C(=O)Nc2ccc(F)cc2)OCc2cnnn2CCCC1=O the results were SENP1 inh inactive, NRP1-CendR mod inactive and SENP8 block-2 inactive.
For COC(=O)[C@@]1(Sc2ccc(C)cc2)CC(=O)N(c2ccccc2)[C@@H]1c1ccccc1 the results were SENP1 inh inactive, NRP1-CendR mod inactive and SENP8 block-2 inactive.
Screening COc1cc(F)ccc1-c1csc(C(C)(O)c2ccccc2)n1 (configuration not stated) returned SENP1 inh inactive, NRP1-CendR mod inactive and SENP8 block-2 inactive.
Cc1ccc(NC(=O)NC(=O)CSc2nnc(-c3ccc(Cl)cc3Cl)n2N)c(C)c1 was read as SENP1 inh inactive, SENP6 block 63.1, SENP8 block-1 inactive, SENP7 block 58.5, NRP1-CendR mod inactive, SENP8 block-2 inactive, SENP8 conf 56.4, SENP6 conf 55.8, SENP7 conf 83.1, Casp3 SENP sel inactive and SENP luc ctr 72.2.
`Cc1nc(NC(=O)C(C)(C)C)sc1C(=O)Cn1cc(CCCC#N)nn1` gave SENP1 inh inactive, NRP1-CendR mod inactive and SENP8 block-2 inactive.
For CCOc1ccccc1N(CC(=O)N1CCN(Cc2ccccc2)CC1)S(=O)(=O)c1ccccc1 the results were SENP1 inh inactive, NRP1-CendR mod inactive and SENP8 block-2 inactive.
For Cc1ccc(S(=O)(=O)N2[C@H](CC(=O)c3ccc(Cl)c(Cl)c3)OC[C@@H]2C(C)C)cc1 the results were SENP1 inh inactive, NRP1-CendR mod inactive and SENP8 block-2 inactive.

Screening results deposited in PubChem by Sanford-Burnham Center for Chemical Genomics.
